According to ChEMBL document CHEMBL1165902, “Synthesis and antiproliferative activity of oxazinocarbazole and N,N-bis(carbazolylmethyl)amine derivatives” (Eur J Med Chem, 2010):

How the values were obtained:
[1] = system: Caco-2; assay: Antiproliferative activity against human Caco-2 cells at 100 uM after 72 hrs by WST1 assay; assay type: functional
Procedure, shortened: (§1)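 Cells were exposed to compound for 72 h at 37 °C in RPMI 1640 with 10% FCS. Densities (cells/mL) were CEM 0.2×10^6, Jurkat 0.6×10^6, Raji 0.4×10^6, MCF-7 and Caco-2 0.2×10^6. WST-1 was then added for 4 h and absorbance read at 492 nm. Living cells are given as % of untreated-control OD (100 = no activity), with 0.1% DMSO vehicle controls and etoposide as positive control.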

[2] = system: Jurkat; assay: Antiproliferative activity against human Jurkat cells at 100 uM after 72 hrs by WST1 assay; assay type: functional; procedure, shortened: as §1
[3] = system: CCRF-CEM; assay: Antiproliferative activity against human CEM cells after at 100 uM 72 hrs by WST1 assay; assay type: functional; procedure, shortened: as §1
[4] = system: CCRF-CEM; assay: Antiproliferative activity against human CEM cells after 72 hrs by WST1 assay; assay type: functional, cell-based
Procedure, shortened: (§2)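 Seeding densities (cells/mL) were CEM 0.2×10^6, Jurkat 0.6×10^6, Raji 0.4×10^6, MCF-7 0.2×10^6 and Caco-2 0.2×10^6, in RPMI 1640 with 10% FCS, non-essential amino acids, pyruvate, glutamine and gentamicin. Cells were exposed to 12.5–100 µM (DMSO stocks, 0.1% DMSO controls) for 72 h at 37 °C. WST-1 was added for 4 h and read at 492 nm. IC50 is for 50% growth inhibition.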

[5] = system: Jurkat; assay: Antiproliferative activity against human Jurkat cells after 72 hrs by WST1 assay; assay type: functional, cell-based; procedure, shortened: as §2
[6] = system: Caco-2; assay: Antiproliferative activity against human Caco-2 cells after 72 hrs by WST1 assay; assay type: functional, cell-based; conditions: Caco-2, 72 h; procedure, shortened: as §2
[7] = system: MCF7; assay: Antiproliferative activity against human MCF7 cells after 72 hrs by WST1 assay; assay type: functional, cell-based; conditions: MCF7, 72 h; procedure, shortened: as §2
[8] = system: Raji; assay: Antiproliferative activity against human Raji cells after 72 hrs by WST1 assay; assay type: functional, cell-based; procedure, shortened: as §2
[9] = system: MCF7; assay: Antiproliferative activity against human MCF7 cells at 100 uM after 72 hrs by WST1 assay; assay type: functional; procedure, shortened: as §1
[10] = system: Raji; assay: Antiproliferative activity against human Raji cells at 100 uM after 72 hrs by WST1 assay; assay type: functional; procedure, shortened: as §1

Row | IC50 [4] | IC50 [5] | IC50 [6] | IC50 [7] | IC50 [8] | SMILES | Activity [1] | Activity [2] | Activity [3] | Activity [9] | Activity [10]
1 | 50.1 µM | 50 µM | 32.1 µM | 62.6 µM | 56.2 µM | C=CCN1COc2cc3c(cc2C1)c1ccccc1n3C | 2.5% | 1.5% | 1.5% | 1.5% | 10.5%
2 |  |  |  |  |  | CCn1c2ccccc2c2c(O)c(CN(Cc3ccccn3)Cc3ccc4c(c3O)c3ccccc3n4CC)ccc21 | 35.5% | 97.5% | 53% | 89% | 100%
3 |  |  |  |  |  | C=CCn1c2ccccc2c2c(O)c(CN(Cc3ccccn3)Cc3ccc4c(c3O)c3ccccc3n4CC=C)ccc21 | 94% | 92% | 78.5% | 94.5% | 95.5%
4 | 68.8 µM | 71.1 µM | 57.4 µM | 75 µM | 72.8 µM | Cc1ccc(CN2COc3cc4c(cc3C2)c2ccccc2n4C)cc1 | 6.5% | 2.5% | 1% | 27.5% | 27%
5 |  |  |  |  |  | Cn1c2ccccc2c2c3c(ccc21)CN(c1ccccc1)CO3 | 100% | 74.5% | 25% | 100% | 77%
6 |  |  |  |  |  | C=CCn1c2ccccc2c2c3c(ccc21)CN(c1ccccc1)CO3 | 54.5% | 13.5% | 17% | 83% | 49.5%
7 | 11.8 µM | 11.8 µM | 43.8 µM | 37 µM | 11.9 µM | C=CCN1COc2c(ccc3c2c2ccccc2n3CC=C(C)C)C1 | 30% | 2% | 4% | 2% | 3.5%
8 | 37.6 µM | 55.5 µM | 75 µM | 75 µM | 39.3 µM | CC(C)=CCn1c2ccccc2c2c3c(ccc21)CN(Cc1ccccc1)CO3 | 53% | 7.5% | 5.5% | 27.5% | 7%
9 |  |  |  |  |  | CC(C)=CCn1c2ccccc2c2c(O)c(CN(Cc3ccccn3)Cc3ccc4c(c3O)c3ccccc3n4CC=C(C)C)ccc21 | 100% | 100% | 100% | 100% | 100%
10 |  |  |  |  |  | Cn1c2ccccc2c2c(O)c(CN(Cc3ccccn3)Cc3ccc4c(c3O)c3ccccc3n4C)ccc21 | 54% | 72% | 87.5% | 98.5% | 100%
11 | 74.3 µM | 75 µM | 68.8 µM |  |  | Cn1c2ccccc2c2ccc3c(c21)CN(Cc1ccccn1)CO3 | 7% | 2% | 1% | 1.5% | 23%
12 |  |  |  |  |  | Cn1c2ccccc2c2c3c(ccc21)CN(Cc1ccccc1)CO3 | 100% | 87% | 10% | 87% | 80%
13 | 16.5 µM | 11.5 µM | 43.7 µM | 56.4 µM | 12.1 µM | Cn1c2ccccc2c2cc3c(cc21)OCN(Cc1ccccn1)C3 | 7.5% | 3.5% | 1.5% | 5% | 38%
14 |  |  |  |  |  | C=CCN1COc2ccc3c4ccccc4n(C)c3c2C1 | 5% | 2% | 1.5% | 62% | 60.5%
15 | 70.8 µM | 74.2 µM | 62.5 µM | 72.1 µM | 75 µM | Cn1c2ccccc2c2ccc3c(c21)CN(Cc1ccccc1)CO3 | 6% | 5.5% | 1.5% | 60.5% | 31.5%
16 |  |  |  |  |  | CCn1c2ccccc2c2c3c(ccc21)CN(c1ccccc1)CO3 | 100% | 55% | 58.5% | 100% | 84%
17 |  |  |  |  |  | CCn1c2ccccc2c2c3c(ccc21)CN(Cc1ccccn1)CO3 | 16% | 82% | 23% | 52% | 100%
18 |  |  |  |  |  | Cn1c2ccccc2c2cc(CN(Cc3ccccn3)Cc3cc4c5ccccc5n(C)c4cc3O)c(O)cc21 | 10.5% | 8.5% | 9% | 24.5% | 70%

Row | IC50 [4] | IC50 [5] | IC50 [6] | IC50 [7] | IC50 [8] | SMILES | Activity [1] | Activity [2] | Activity [3] | Activity [9] | Activity [10]
19 | 35.7 µM | 69 µM | 32.1 µM |  | 43.6 µM | C=CCN1COc2c(ccc3c2c2ccccc2n3C)C1 | 5% | 8.5% | 4.5% | 35% | 9.5%
20 |  |  |  |  |  | CCn1c2ccccc2c2c3c(ccc21)CN(Cc1ccccc1)CO3 | 46% |  | 31.5% | 64% | 
21 |  |  |  |  |  | CCn1c2ccccc2c2c3c(ccc21)CN(Cc1ccc(C)cc1)CO3 | 93% | 49.5% | 15% | 85.5% | 31.5%
22 |  |  |  |  |  | Cn1c2ccccc2c2cc3c(cc21)OCN(Cc1ccccc1)C3 | 1.5% | 1% | 0.5% | 3% | 11%
23 |  |  |  |  |  | C=CCN1COc2c(ccc3c2c2ccccc2n3CC=C)C1 | 12% | 2.5% | 2% | 43% | 19.5%
24 |  |  |  |  |  | Cc1ccc(CN2COc3c(ccc4c3c3ccccc3n4C)C2)cc1 |  |  | 55.5% | 42.5% | 
25 |  |  |  |  |  | CC(c1ccccc1)N1COc2c(ccc3c2c2ccccc2n3C)C1 (centres undefined) | 100% | 80.5% | 40% | 100% | 84%
26 |  |  |  |  |  | C=CCn1c2ccccc2c2c3c(ccc21)CN(Cc1ccccc1)CO3 | 56.5% | 67% | 5.5% | 55.5% | 100%
27 |  |  |  |  |  | C=CCn1c2ccccc2c2c3c(ccc21)CN(Cc1ccc(C)cc1)CO3 | 54.5% | 3.5% | 9% | 66% | 9.5%
28 |  |  |  |  |  | C=CCn1c2ccccc2c2c3c(ccc21)CN(Cc1ccccn1)CO3 | 55.5% | 12.5% | 14.5% | 47.5% | 31.5%
29 | 25.2 µM | 37.3 µM | 37.7 µM | 62.5 µM | 57.9 µM | CC(c1ccccc1)N1COc2cc3c(cc2C1)c1ccccc1n3C (centres undefined) | 2% | 1% | 0.5% | 0% | 18.5%
30 |  |  |  |  |  | Cc1ccc(CN2COc3ccc4c5ccccc5n(C)c4c3C2)cc1 | 3% | 1.5% | 1% | 1.5% | 12%
31 |  |  |  |  |  | CC(C)=CCn1c2ccccc2c2c3c(ccc21)CN(Cc1ccc(C)cc1)CO3 | 48.5% | 13.5% | 11.5% | 41.5% | 11%
32 |  |  |  |  |  | CC(c1ccccc1)N1COc2ccc3c4ccccc4n(C)c3c2C1 (centres undefined) | 5% | 0.5% | 0.5% | 0% | 19.5%
33 |  |  |  |  |  | Cn1c2ccccc2c2cc3c(cc21)OCN(Cc1nc2ccccc2s1)C3 | 51% | 17% | 34% | 79% | 78%
34 | 44 µM | 75 µM | 25.2 µM |  | 43.6 µM | C=CCN1COc2c(ccc3c2c2ccccc2n3CC)C1 | 34% | 6.5% | 4% | 10% | 4.5%
35 |  |  |  |  |  | CCn1c2ccccc2c2c3c(ccc21)CN(C(C)c1ccccc1)CO3 (centres undefined) | 59% |  | 21% | 86.5% | 
36 |  |  |  |  |  | CC(C)=CCn1c2ccccc2c2c3c(ccc21)CN(c1ccccc1)CO3 | 60% | 7.5% | 10.5% | 49% | 17%
